Screens: PubChem, several laboratories
A selection: hits, their analogues and other compounds. The true share with any hit is near 4.1%.
MPTP inh = permeability transition pore inhibition; AID 602449; isolated mouse mitochondria, Ca2+ swelling absorbance, 30 min; inhibition, % at 10 µM; 360,000 tested, 1.4% active;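 active = inhibition of 50% or more, scaled per plate between neutral and stimulator controls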
MC4R ag barr = human MC4R agonism via beta-arrestin | P32245 | AID 540308 | activation, % at 8.9 µM | 360,000 tested, 0.98% active | U2OS MC4R beta-arrestin complementation, luminescence; percent of melanotan II response, DMSO zero;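 active = activation above a per-plate cutoff, the mean activation of sample wells on that plate plus 3 SD, cut at about 8% in these data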
Target sequence (P32245 whole entry, looked up): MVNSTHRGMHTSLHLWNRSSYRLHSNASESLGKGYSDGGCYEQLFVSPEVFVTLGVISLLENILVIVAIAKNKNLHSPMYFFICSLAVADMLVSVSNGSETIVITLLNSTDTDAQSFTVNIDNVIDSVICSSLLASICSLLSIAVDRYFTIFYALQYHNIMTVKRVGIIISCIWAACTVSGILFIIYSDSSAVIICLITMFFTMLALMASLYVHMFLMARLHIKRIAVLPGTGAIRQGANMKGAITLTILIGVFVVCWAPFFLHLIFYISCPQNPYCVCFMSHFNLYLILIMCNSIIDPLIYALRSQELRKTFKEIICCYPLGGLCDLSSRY
SMARCA2 activ = activators of SMARCA2 function | MG213 cells, MMTV-luciferase reporter, dexamethasone, overnight | activation, % at 9.1 µM | 370,000 tested, 1% active; in the data active = activation above about 7.8%
MC4R antagonist = human MC4R antagonism in cAMP assay | MC4R-expressing cells, MTII-stimulated cAMP, LANCE TR-FRET | P32245 | 360,000 tested, 0.48% active | inhibition, % at 6.5 µM;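 active = inhibition above its plate's cutoff, the mean of tested wells on that plate plus 3 SD, cut at about 29% in these data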
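Test system: U2OS cells stably expressing human melanocortin 4 receptor (MC4R); also added: Melanotan II challenge; compound: 6.5 µM single dose; timing: 30-min compound preincubation, 1-h Melanotan II challenge, 1-h detection, room temperature; signal: Eu-cAMP/anti-cAMP TR-FRET, emission 671 nm; repeats: one well per compound, no replicates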
ATG4B inh = ATG4B (human) cysteine protease inhibition | Q9Y4P1 | ATG4B cleavage of LC3-PLA2, NBD-HPC fluorescence, 1 h | inhibition, % at 8.33 µM | 340,000 tested, 0.51% active | AID 504462; in the data active = inhibition above about 40%
MPTP counter = Rhodamine 123 counter-screen of mitochondrial pore hits; shares compounds with MPTP inh; isolated mitochondria, membrane potential, Rhodamine 123 fluorescence; inhibition, % at 10 µM; 5,000 tested, 78% active; AID 624504; in the data active = inhibition above about 22%
MPTP abs DR = MPTP inhibition, dose response swelling confirmation | shares compounds with MPTP inh | isolated mitochondria swelling, absorbance | IC50, µM | 780 tested, 58% active | AID 651561; in the data active = IC50 below about 20 µM
MPTP cs DR = active in counter-screen for permeability transition pore inhibitors. shares compounds with MPTP inh. isolated mitochondria counterscreen, fluorescence read-out. IC50, µM. 780 tested, 49% active. AID 651564; in the data active = IC50 below about 80 µM
Hits are given with their value.

Screening Cc1ccc(SCCNC(=S)Nc2ccc(C)c(C)c2)cc1 returned MPTP inh 72.1, MC4R ag barr inactive, SMARCA2 activ inactive, MC4R antagonist inactive, ATG4B inh inactive and MPTP counter 91.4.
Screening CCOC(=O)C1(CC2CCCCO2)CCN(C(=O)Nc2ccc(C(=O)OC)cc2)CC1 (centres undefined) returned MPTP inh 56.5, MC4R ag barr inactive, SMARCA2 activ inactive, MC4R antagonist inactive, ATG4B inh inactive and MPTP counter 60.9.
CC1CCN(C(=S)Nc2ccc(SC(F)F)cc2)CC1 was read as MPTP inh inactive, MC4R ag barr inactive, SMARCA2 activ inactive, MC4R antagonist inactive and ATG4B inh inactive.
O=C(COC(=O)CNS(=O)(=O)/C=C/c1ccccc1)Nc1cc(S(=O)(=O)N2CCCCC2)ccc1Cl was read as MPTP inh 70, MC4R ag barr inactive, SMARCA2 activ inactive, MC4R antagonist inactive, ATG4B inh inactive, MPTP counter inactive, MPTP abs DR inactive and MPTP cs DR 11.
For COc1ccc(NC(=O)CNC(=O)Cn2c(C)cc3ccccc3c2=O)cc1OC the results were MPTP inh 70, MC4R ag barr inactive, SMARCA2 activ inactive, MC4R antagonist inactive, ATG4B inh inactive and MPTP counter 24.
`CCN1C(=O)/C(=C2\SC(=S)N(NC(=O)c3ccccc3O)C2=O)c2ccccc21` gave MPTP inh 87, MC4R ag barr inactive, SMARCA2 activ inactive, MC4R antagonist inactive, ATG4B inh inactive and MPTP counter 32.
Screening Cc1ccc2nc(SCC(=O)Nc3ccc(F)c([N+](=O)[O-])c3)[nH]c2c1 returned MPTP inh 87.6, MC4R ag barr inactive, SMARCA2 activ inactive, MC4R antagonist inactive, ATG4B inh inactive and MPTP counter 76.2.
CCCCCCCCN1C(=O)[C@@H](CC(=O)N2CCCC2)C[C@@]2(C(=O)OC)C1=C[C@H](C(C)C)O[C@@H]2C1CC1 was read as SMARCA2 activ inactive.
For COC1=C[C@H](C(=O)NCc2ccc(Br)cc2)C(C)C(c2ccccc2)CC1=O (some centres undefined) the results were SMARCA2 activ inactive.
Screening Cc1ccc(NC(=O)c2cc(C(=O)c3cc(Cl)ccc3O)cn(-c3ccc(C)cc3)c2=O)cc1 returned MPTP inh 91.9, MC4R ag barr inactive, SMARCA2 activ inactive, MC4R antagonist inactive, ATG4B inh inactive and MPTP counter 85.3.
Screening CC(C)(C)c1ccc(S(=O)(=O)N2CCC(c3cn4ccccc4n3)CC2)cc1 returned SMARCA2 activ inactive.
`COC(=O)C12C=C3CC(C)=C3C(=O)N1Cc1[nH]c3ccccc3c1C2` (centres undefined) gave SMARCA2 activ inactive.
For COc1ccnc(Oc2ccc(C)cc2)c1C#N the results were MPTP inh inactive, MC4R ag barr inactive, SMARCA2 activ inactive, MC4R antagonist inactive and ATG4B inh inactive.
`Cc1cccc(N=C2NC(=O)/C(=C/c3cccn3C)S2)c1C` gave MPTP inh inactive, MC4R ag barr inactive, SMARCA2 activ inactive, MC4R antagonist inactive and ATG4B inh inactive.
C=CCN1C(C(=O)OC)CN(Cc2cn(Cc3ccc(F)cc3)nn2)CCS1(=O)=O (centres undefined) was read as SMARCA2 activ inactive.
For COC(=O)[C@]1(C#N)CC(=O)N(C)[C@@H]1c1ccccc1 the results were SMARCA2 activ inactive.
Screening Cc1ccc(C2=C(O)C(=O)C(c3ccc(C)cc3)=C(O)C2=O)cc1 returned MPTP inh 56, MC4R ag barr inactive, SMARCA2 activ inactive, MC4R antagonist inactive, ATG4B inh inactive, MPTP counter inactive, MPTP abs DR 14 and MPTP cs DR <2.5.
`Cc1ccc2nc(SC(C)C(=O)Nc3cccc([N+](=O)[O-])c3)[nH]c2c1` (centres undefined) gave MPTP inh 58.7, MC4R ag barr inactive, SMARCA2 activ inactive, MC4R antagonist inactive, ATG4B inh inactive and MPTP counter 84.9.
CCN(CC)S(=O)(=O)c1cccc(NC(=O)CCSc2ccc(Cl)cc2)c1 was read as MPTP inh 76, MC4R ag barr inactive, SMARCA2 activ inactive, MC4R antagonist inactive, ATG4B inh inactive and MPTP counter 85.
Screening CCOc1ccc(NC(=O)c2ccc(NS(=O)(=O)c3cccc4cccnc34)cc2)cc1 returned MPTP inh inactive, MC4R ag barr inactive, SMARCA2 activ inactive, MC4R antagonist inactive and ATG4B inh inactive.
For Cc1cc(/C=N/n2c(COc3ccccc3C)nc3ccccc3c2=O)c(O)c([N+](=O)[O-])c1 the results were MPTP inh 70.5, MC4R ag barr inactive, SMARCA2 activ inactive, MC4R antagonist inactive, ATG4B inh inactive and MPTP counter 39.2.
Screening CCc1ccccc1NC(=O)Nc1cccc(F)c1 returned MPTP inh 75.7, MC4R ag barr inactive, SMARCA2 activ inactive, MC4R antagonist inactive, ATG4B inh inactive and MPTP counter 80.8.
`O=c1[nH]nc(Cc2ccccc2)c2ccccc12` gave MPTP inh inactive, MC4R ag barr inactive, SMARCA2 activ inactive, MC4R antagonist inactive and ATG4B inh inactive.
Screening CN1CCN(CC(O)Cn2c3ccccc3c3ccccc32)CC1 (centres undefined) returned MPTP inh inactive, MC4R ag barr inactive, SMARCA2 activ inactive, MC4R antagonist inactive and ATG4B inh inactive.
CCOC(=O)c1c(-c2ccccc2)oc2ccc(OCC(O)CN(C)C)cc12 (centres undefined) was read as MPTP inh 99, MC4R ag barr inactive, SMARCA2 activ inactive, MC4R antagonist inactive, ATG4B inh inactive, MPTP counter inactive, MPTP abs DR 6.5 and MPTP cs DR inactive.
`CC(C)NC(=O)C1c2ccccc2Oc2ccccc21` gave MPTP inh inactive, MC4R ag barr inactive, SMARCA2 activ inactive, MC4R antagonist inactive and ATG4B inh inactive.
Screening Cc1ccc(NC(=O)c2ccccc2NS(=O)(=O)c2ccc(Cl)s2)cc1S(=O)(=O)N1CCOCC1 returned MPTP inh 99, MC4R ag barr inactive, SMARCA2 activ inactive, MC4R antagonist inactive, ATG4B inh inactive and MPTP counter 77.
Screening CC(=O)c1ccc(NC(=S)NC2CCCC(C)C2C)cc1 (centres undefined) returned MPTP inh 71.1, MC4R ag barr inactive, SMARCA2 activ inactive, MC4R antagonist inactive, ATG4B inh inactive and MPTP counter 75.5.
`CCn1c(SCC(=O)Nc2cccc3ccccc23)nnc1-c1cccs1` gave SMARCA2 activ inactive.
`Cc1nc(NC(=O)COC(=O)/C=C/c2ccco2)c(Cl)cc1Cl` gave MPTP inh inactive, MC4R ag barr inactive, SMARCA2 activ inactive, MC4R antagonist inactive and ATG4B inh inactive.
